Converted amounts (≈) assume the structure as drawn. Values belong to the compound of their own block, whether it stands above or below them. The source made the active and inactive calls. No cut-off for these calls is given here.
Key:
[1] = Half life in 20% DMSO/PBS at 100 uM at 37 degC at pH 7.4 by RP-UPLC-MS analysis; assay type: physicochemical
Summary of the method: (§1)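 Prodrug at 100 µM in 20% DMSO/PBS (pH 7.4) with diclofenac internal standard was incubated at 37 °C with shaking, with H2O2 at 0.25–10 mM or PBS only (stability control). Samples were taken from 5 min to 24 h. Percent remaining compound and MTX formation were read by RP-UPLC at 306 nm. Runs were in triplicate and t1/2 is given ± SD.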

[2] = Thermodynamic solubility in pH 7.4 PBS buffer at 2 mg sonicated for 10 mins followed by incubation at 20 degC for 15 hrs by RP-UPLC-MS analysis; assay type: physicochemical; details: read-out: Therm_solubility
Summary of the method: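 Solid (2 mg) in 1 mL PBS (pH 7.4) was sonicated, shaken for 15 h at 20 °C and centrifuged. The supernatant was diluted 1:5 in DMF and quantified by RP-UPLC-MS against a 25–125 µg/mL calibration curve. Results are at least three measurements ± SD.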

[3] = Prodrug activation in 20% DMSO/PBS assessed as 0.5 mM H2O2-mediated methotrexate formation by measuring prodrug half life at 100 uM at 37 degC, pH 7.4 by RP-UPLC-MS analysis; assay type: physicochemical; details: buffer, pH 7.4, 100 µM; summary of the method: as §1
[4] = test system: Mus musculus; test: Anti-arthritic activity in DBA/1J mouse model of collagen-induced arthritis inflammation assessed as reduction in fore limb swelling at 8.3 mg/kg, ip administered daily for 14 days starting from day 27 post disease onset and measured 3 times per week from day 18 to 40 […]; assay type: functional, organism-based
Summary of the method: (§2)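 Male DBA/1J mice (8–9 weeks) were immunized intradermally near the tail base with 100 µg chicken type II collagen in CFA on day -1, with a 50 µg boost on day 21. From day 27 they received daily i.p. dosing in 2% DMSO/PBS for 14 days (n = 8/group). Blinded scoring ran three times weekly, day 18–40, at 0–15 per limb (maximum 60). Mice scoring above 45 were removed. Results are mean ± SEM, tested by one-tailed Mann–Whitney.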

[5] = test system: Mus musculus; test: Toxicity in DBA/1J mouse model of collagen-induced arthritis inflammation assessed as reduction in body weight at 8.3 mg/kg, ip administered daily for 14 days starting from day 27 post disease onset; assay type: organism-based; details: in vivo, 336 h
[6] = Half life in human plasma at 37 degC at pH 7.4 by RP-UPLC-MS analysis; assay type: ADME, cell-free
Summary of the method: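 Reconstituted freeze-dried human plasma was diluted 1:1 with PBS (pH 7.4) and preincubated for 10 min at 37 °C. Compound was added from a 1 mg/mL DMSO stock and incubated at 37 °C. Samples at 0, 0.5, 1, 2, 4 and 8 h were quenched in ice-cold MeCN, centrifuged, and the supernatant analyzed by RP-UPLC-MS. t1/2 is from triplicates ± SD.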

[7] = Prodrug activation in 20% DMSO/PBS assessed as 5 mM H2O2-mediated methotrexate formation by measuring prodrug half life at 100 uM at 37 degC, pH 7.4 by RP-UPLC-MS analysis; assay type: physicochemical; details: buffer, pH 7.4, 100 µM; summary of the method: as §1
[8] = Apparent intrinsic clearance in human liver microsomes at 37 degC at pH 7.4 by RP-UPLC-MS analysis; assay type: ADME, microsome; details: read-out: CLH(app)
Summary of the method: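 Pooled human liver microsomes in PBS were preincubated for 10 min at 37 °C. Compound was added from a 10 mM DMSO stock, then NADPH from a 30 mM stock, with a no-NADPH control. Aliquots taken at 0–40 min were quenched in ice-cold MeCN, centrifuged and analyzed by UPLC-MS. CL'int was derived from the in vitro t1/2 scaled by 45 mg microsomes/g liver and 20 g liver/kg body weight.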

[9] = Chemical stability in pH 7.4 PBS buffer after 24 hrs by RP-UPLC-MS analysis; assay type: physicochemical; details: pH 7.4, 24 h; summary of the method: as §1
[10] = Chemical stability in pH 7.4 PBS buffer by RP-UPLC-MS analysis; assay type: physicochemical; summary of the method: as §1
[11] = test system: Mus musculus; test: Toxicity in DBA/1J mouse model of collagen-induced arthritis inflammation assessed as reduction in body weight at 7 mg/kg, ip administered daily for 14 days starting from day 27 post disease onset; assay type: organism-based; details: in vivo, 336 h
[12] = test system: Mus musculus; test: Anti-arthritic activity in DBA/1J mouse model of collagen-induced arthritis inflammation assessed as reduction in fore limb swelling at 7 mg/kg, ip administered daily for 14 days starting from day 27 post disease onset and measured 3 times per week from day 18 to 40 […]; assay type: functional, organism-based; summary of the method: as §2
[13] = Chemical stability in 20% DMSO/PBS at 100 uM at 37 degC after 60 mins in absence of H2O2 by RP-UPLC-MS analysis; assay type: physicochemical; details: buffer, 1 h; summary of the method: as §1
[14] = Chemical stability in 20% DMSO/PBS at 100 uM at 37 degC after 60 mins in presence of 10 mM H2O2 by RP-UPLC-MS analysis; assay type: physicochemical; details: buffer, 1 h; summary of the method: as §1

half-life at 100 µM [1]: 116 h | solubility thermodynamic at 15 h [2]: 400 µg/mL (≈ 741 µM) | t1/2 [3]: 16.5 h | half-life [6]: 7 h | t1/2 [7]: 1.7 h | CLint scaled [8]: 1.4 mL/min/kg | Stability [9]: Stable
SMILES: CN(Cc1cnc2nc(N)nc(N)c2n1)c1ccc(C(=O)N[C@@H](CCC(=O)N2CCSC2=O)C(=O)O)cc1
Activity [4]: Active | Activity [5]: Non-Toxic

Stability [10]: Unstable
SMILES: CN(Cc1cnc2nc(N)nc(N)c2n1)c1ccc(C(=O)N[C@@H](CCC(=O)O)C(=O)N2CCSC2=O)cc1

Stability [13]: Stable | Stability [14]: Stable
SMILES: CN(Cc1cnc2nc(N)nc(N)c2n1)c1ccc(C(=O)N[C@@H](CCC(=O)O)C(=O)O)cc1 [METHOTREXATE]
Activity [11]: Toxic | Activity [12]: Active

— ChEMBL document CHEMBL4270574, “Methotrexate prodrugs sensitive to reactive oxygen species for the improved treatment of rheumatoid arthritis” (Eur J Med Chem, 2018)
